Values after ≈ are worked out from the molar mass of the structure shown. Numbered stars: 1 amine (or outer) side, 2 acyl side, 3 side chain; on linkers, the order of the positions; unused ones are H or OH. Bridge positions count the residues as written; N and C are the ends. Square brackets hold non-standard residues; d marks the D form. Peptide text beside a SMILES is read from it. * marks the point of attachment. hTyr(3S-OH,4S-OH,3'-OSO3H) = N[C@H](C(=O)O)[C@H](O)[C@@H](O)c1ccc(O)c(OS(=O)(=O)O)c1; Orn(4R-OH,5R-OH) = O=C([C@H](C[C@@H](O)[C@@H](O)N[*:3])N[*:1])[*:2]; Pro(3S-OH,4S-Me) = C[C@H]1CN[C@H](C(=O)O)[C@H]1O; X1 = CCCCCOc1ccc(-c2cc(-c3ccc(C(=O)*)cc3)no2)cc1; Gln(3R-OH) = NC(=O)C[C@@H](O)[C@H](N)C(=O)O; Hyp = O=C(O)[C@@H]1C[C@@H](O)CN1
How the values were obtained:
[1] = system: Candida albicans; assay: Antimicrobial activity against Candida albicans SC5314 by M27-A3 method in presence of 50% human serum; assay type: functional
Procedure, shortened: (§1)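 Broth microdilution per CLSI M27-A3 in RPMI 1640, done in triplicate on three separate days. Each strain was tested with and without 50% human serum. C. krusei ATCC 6258 and C. parapsilosis ATCC 22019 served as QC strains. Arithmetic means are reported, and geometric means were used for comparison.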

[2] = system: Candida albicans; assay: Antimicrobial activity against Candida albicans 36082 by M27-A3 method; assay type: functional
Procedure, shortened: (§2)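 Broth microdilution per CLSI M27-A3 in RPMI 1640, with and without 50% human serum, in triplicate. C. krusei ATCC 6258 and C. parapsilosis ATCC 22019 served as quality-control strains. MIC reported as arithmetic mean of three repetitions on separate days.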

[3] = system: Candida albicans; assay: Antimicrobial activity against Candida albicans 90028 by M27-A3 method; assay type: functional; procedure, shortened: as §2
[4] = system: Candida albicans; assay: Antimicrobial activity against Candida albicans 3795 by M27-A3 method; assay type: functional; procedure, shortened: as §2
[5] = system: Candida albicans; assay: Antimicrobial activity against Candida albicans 119 harboring FKS1 T1921C mutant gene and FKS1 hotspot1 F641L mutant gene by M27-A3 method; assay type: functional; procedure, shortened: as §1
[6] = system: Candida albicans; assay: Antimicrobial activity against Candida albicans 177 harboring FKS1 T1922C mutant gene and FKS1 hotspot1 F641S mutant gene by M27-A3 method in presence of 50% human serum; assay type: functional; procedure, shortened: as §1
[7] = system: Candida albicans; assay: Antimicrobial activity against Candida albicans 5415 harboring FKS1 T1933C mutant gene and FKS1 hotspot1 S645P mutant gene by M27-A3 method; assay type: functional; procedure, shortened: as §1
[8] = system: Candida albicans; assay: Antimicrobial activity against Candida albicans 89 harboring FKS1 C1934A mutant gene and FKS1 hotspot1 S645Y mutant gene by M27-A3 method; assay type: functional; procedure, shortened: as §1
[9] = system: Candida albicans; assay: Antimicrobial activity against Candida albicans 85 harboring FKS1 C1934T mutant gene and FKS1 hotspot1 S645F mutant gene by M27-A3 method; assay type: functional; procedure, shortened: as §1
[10] = system: Candida albicans; assay: Antimicrobial activity against Candida albicans 85 harboring FKS1 C1934T mutant gene and FKS1 hotspot1 S645F mutant gene by M27-A3 method in presence of 50% human serum; assay type: functional; procedure, shortened: as §1
[11] = system: Candida albicans; assay: Antimicrobial activity against Candida albicans 121 harboring FKS1 G4082A mutant gene and FKS1 hotspot2 R1361H mutant gene by M27-A3 method in presence of 50% human serum; assay type: functional; procedure, shortened: as §1
[12] = system: Candida albicans; assay: Antimicrobial activity against Candida albicans 194 harboring FKS1 C1934T/G4082R mutant gene and FKS1 hotspot1 S645F mutant gene and FKS1 hotspot2 R1361R/H mutant gene by M27-A3 method in presence of 50% human serum; assay type: functional; procedure, shortened: as §1
[13] = system: Candida albicans; assay: Antimicrobial activity against Candida albicans 90 harboring FKS1 G4082R mutant gene and FKS1 hotspot2 R1361R/H mutant gene by M27-A3 method in presence of 50% human serum; assay type: functional; procedure, shortened: as §1
[14] = system: Candida albicans; assay: Antimicrobial activity against Candida albicans A15 harboring FKS1 T1933Y mutant gene and FKS1 hotspot1 S645S/P mutant gene by M27-A3 method; assay type: functional; procedure, shortened: as §1
[15] = Inhibition of Candida albicans 90028 1,3-beta-D-glucan synthase subunit FKS1p
Procedure, shortened: (§3)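 Enzyme is product-entrapped 1,3-β-D-glucan synthase, enriched from membranes of each strain grown at 37°C with shaking in YPD broth to early stationary phase. Filtration polymerization assay uses [3H]UDPG, started by adding enzyme and run 60 min at 25°C. Echinocandins are added as serial dilutions, with 1% DMSO controls for anidulafungin. IC50 is from a variable-slope sigmoidal fit; values are triplicate arithmetic means.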

[16] = Inhibition of Candida albicans 3795 1,3-beta-D-glucan synthase subunit FKS1p; procedure, shortened: as §3
[17] = Inhibition of Candida albicans 119 1,3-beta-D-glucan synthase subunit FKS1p T1921C mutant
Procedure, shortened: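 Product-entrapped glucan synthase from YPD-grown cells (37°C, early stationary phase) in a filtration polymerization assay with [3H]UDPG. Echinocandin serial dilutions were added, with 1% DMSO in controls for anidulafungin. Reactions were started with enzyme, run 60 min at 25°C and stopped on ice. IC50 came from a variable-slope sigmoidal fit, in triplicate.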

[18] = Inhibition of Candida albicans 2762 1,3-beta-D-glucan synthase subunit FKS1p T1922C mutant; procedure, shortened: as §3
[19] = Inhibition of Candida albicans 205 1,3-beta-D-glucan synthase subunit FKS1p T1933C mutant; procedure, shortened: as §3
[20] = Inhibition of Candida albicans 89 1,3-beta-D-glucan synthase subunit FKS1p C1934A mutant; procedure, shortened: as §3
[21] = Inhibition of Candida albicans 122 1,3-beta-D-glucan synthase subunit FKS1p C1946A mutant; procedure, shortened: as §3
[22] = Inhibition of Candida albicans 194 1,3-beta-D-glucan synthase subunit FKS1p C1934T/G4082R mutant; procedure, shortened: as §3
[23] = Inhibition of Candida albicans 90 1,3-beta-D-glucan synthase subunit FKS1p G4082R mutant; procedure, shortened: as §3
[24] = Inhibition of Candida albicans A15-10 1,3-beta-D-glucan synthase subunit FKS1p T1933C mutant; procedure, shortened: as §3
[25] = system: Candida albicans; assay: Activity at Candida albicans 36082 1,3-beta-D-glucan synthase subunit FKS1p
Procedure, shortened: (§4)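 Glucan synthase from cells grown at 37°C with vigorous shaking to early stationary phase in YPD. Membrane enzyme enriched by product entrapment. Serial echinocandin dilutions; ANF controls held 1% DMSO. Reaction started by adding enzyme, run 60 min at 25°C in a filtration polymerization assay, stopped on ice. IC50 from a variable-slope sigmoidal fit; means of three repetitions on separate days.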

[26] = system: Candida albicans; assay: Activity at Candida albicans 1002 1,3-beta-D-glucan synthase subunit FKS1p; procedure, shortened: as §4
[27] = system: Candida albicans; assay: Activity at Candida albicans 3107 1,3-beta-D-glucan synthase subunit FKS1p; procedure, shortened: as §4
[28] = system: Candida albicans; assay: Activity at Candida albicans 5415 1,3-beta-D-glucan synthase subunit FKS1p T1933C mutant
Procedure, shortened: (§5)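 Product-entrapped 1,3-β-D-glucan synthase from cells grown in YPD at 37°C to early stationary phase. Wells held 50 mM HEPES pH 7.5, 10% glycerol, 1.5 mg/ml BSA, 25 mM KF, 1 mM EDTA, 25 μM GTP-γ-S, 1 μg enzyme and [3H]UDPG (0.015–2 mM). Reactions ran 60 min at 25°C. Vmax and Km came from Lineweaver-Burke plots, in triplicate.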

[29] = system: Candida albicans; assay: Activity at Candida albicans 89 1,3-beta-D-glucan synthase subunit FKS1p C1934A mutant; procedure, shortened: as §5
[30] = system: Candida albicans; assay: Activity at Candida albicans 194 1,3-beta-D-glucan synthase subunit FKS1p C1934T/G4082R mutant; procedure, shortened: as §5
[31] = system: Candida albicans; assay: Activity at Candida albicans 90 1,3-beta-D-glucan synthase subunit FKS1p G4082R mutant; procedure, shortened: as §5

Which MIC [1] does the source give for `CCCCCOc1ccc(-c2cc(-c3ccc(C(=O)N[C@H]4C[C@@H](O)[C@@H](O)NC(=O)[C@@H]5[C@@H](O)[C@@H](C)CN5C(=O)[C@H]([C@H](O)CC(N)=O)NC(=O)[C@H]([C@H](O)[C@@H](O)c5ccc(O)c(OS(=O)(=O)O)c5)NC(=O)[C@@H]5C[C@@H](O)CN5C(=O)[C@H]([C@@H](C)O)NC4=O)cc3)no2)cc1` [MICAFUNGIN] (X1-[Orn(4R-OH,5R-OH)]T[Hyp][hTyr(3S-OH,4S-OH,3'-OSO3H)][Gln(3R-OH)][Pro(3S-OH,4S-Me)]; lactam 1-C) here?
The MIC was 0.5 µg/mL.

What about the MIC [2] of the same molecule?
The MIC was 0.03 µg/mL (≈ 0.0236 µM).

And the MIC [3]?
Its MIC is 0.03 µg/mL (≈ 0.0236 µM).

And the MIC [4]?
The MIC was 0.03 µg/mL (≈ 0.0236 µM).

And the MIC [5]?
The MIC was 0.33 µg/mL (≈ 0.26 µM).

And the MIC [6]?
Its MIC is 16 µg/mL.

What about the MIC [7] of the same molecule?
Its MIC is 4 µg/mL (≈ 3.15 µM).

And the MIC [8]?
Its MIC is 4 µg/mL (≈ 3.15 µM).

And the MIC [9]?
Its MIC is 2.67 µg/mL (≈ 2.1 µM).

What about the MIC [10] of the same molecule?
The MIC was 8 µg/mL.

What about the MIC [11] of the same molecule?
Its MIC is 8 µg/mL.

What about the MIC [12] of the same molecule?
Its MIC is 8 µg/mL.

What about the MIC [13] of the same molecule?
Its MIC is 4 µg/mL.

And the MIC [14]?
Its MIC is 0.5 µg/mL (≈ 0.394 µM).

And the IC50 [15]?
The IC50 was 0.0188 µg/mL (≈ 0.0148 µM).

And the Ki [15]?
The Ki was 0.01547 µg/mL (≈ 0.0122 µM).

And the IC50 [16]?
Its IC50 is 0.03889 µg/mL (≈ 0.0306 µM).

And the Ki [16]?
Its Ki is 0.05864 µg/mL (≈ 0.0462 µM).

What about the IC50 [17] of the same molecule?
The IC50 was 0.1836 µg/mL (≈ 0.145 µM).

And the Ki [17]?
Its Ki is 0.1559 µg/mL (≈ 0.123 µM).

And the IC50 [18]?
The IC50 was 1.693 µg/mL (≈ 1.33 µM).

And the Ki [18]?
The Ki was 1.44788 µg/mL (≈ 1.14 µM).

What about the IC50 [19] of the same molecule?
The IC50 was 1.085 µg/mL (≈ 0.854 µM).

And the Ki [19]?
Its Ki is 2.67363 µg/mL (≈ 2.1 µM).

And the IC50 [20]?
The IC50 was 2.533 µg/mL (≈ 1.99 µM).

What about the Ki [20] of the same molecule?
Its Ki is 0.86713 µg/mL (≈ 0.683 µM).

What about the IC50 [21] of the same molecule?
Its IC50 is 0.9246 µg/mL (≈ 0.728 µM).

And the Ki [21]?
The Ki was 2.58853 µg/mL (≈ 2.04 µM).

What about the IC50 [22] of the same molecule?
Its IC50 is 1.765 µg/mL (≈ 1.39 µM).

What about the Ki [22] of the same molecule?
The Ki was 0.49383 µg/mL (≈ 0.389 µM).

And the IC50 [23]?
Its IC50 is 0.07739 µg/mL (≈ 0.0609 µM).

And the Ki [23]?
The Ki was 0.26473 µg/mL (≈ 0.208 µM).

What about the IC50 [24] of the same molecule?
Its IC50 is 1.194 µg/mL (≈ 0.94 µM).

And the Ki [24]?
Its Ki is 2.2495 µg/mL (≈ 1.77 µM).

What about the Km [25] of the same molecule?
Its Km is 89 µM.

And the Vmax [25]?
Its Vmax is 5.87 nmol/min.

What about the Km [26] of the same molecule?
Its Km is 122 µM.

And the Vmax [26]?
Its Vmax is 5.8 nmol/min.

And the Km [27]?
Its Km is 102 µM.

And the Vmax [27]?
Its Vmax is 6.04 nmol/min.

What about the Km [28] of the same molecule?
The Km was 98 µM.

And the Vmax [28]?
Its Vmax is 3.12 nmol/min.

And the Km [29]?
Its Km is 61 µM.

And the Vmax [29]?
Its Vmax is 2.51 nmol/min.

What about the Km [30] of the same molecule?
The Km was 61 µM.

What about the Vmax [30] of the same molecule?
Its Vmax is 5.81 nmol/min.

And the Km [31]?
Its Km is 31 µM.

And the Vmax [31]?
Its Vmax is 2.36 nmol/min.

Reference: ChEMBL document CHEMBL1629579, “Correlating echinocandin MIC and kinetic inhibition of fks1 mutant glucan synthases for Candida albicans: implications for interpretive breakpoints” (Antimicrob Agents Chemother, 2009)
